Source: ChEMBL document CHEMBL1773023, “Potent and selective phosphopeptide mimetic prodrugs targeted to the Src homology 2 (SH2) domain of signal transducer and activator of transcription 3” (J Med Chem, 2011)
The source made the active and inactive calls. The rule behind the calls is not given here.

Tests used:
[1] = biological target: RAC-alpha serine/threonine-protein kinase (Homo sapiens) (UniProt P31749); assay: Inhibition of Akt phosphorylation at Ser473 in human HCC-827 cells at 5 uM after up to 24 hrs by Western blotting; assay type: cell-based
[2] = biological target: T1, Signal transducer and activator of transcription 5A (Homo sapiens) (UniProt P42229); assay: Inhibition of EGF-induced SH2 domain of Stat5 phosphorylation at Tyr694 in human MDA-MB-468 cells at 5 uM treated 1.5 hrs before EGF challenge measured after 30 mins by Western blotting; assay type: cell-based
T1 sequence (whole entry): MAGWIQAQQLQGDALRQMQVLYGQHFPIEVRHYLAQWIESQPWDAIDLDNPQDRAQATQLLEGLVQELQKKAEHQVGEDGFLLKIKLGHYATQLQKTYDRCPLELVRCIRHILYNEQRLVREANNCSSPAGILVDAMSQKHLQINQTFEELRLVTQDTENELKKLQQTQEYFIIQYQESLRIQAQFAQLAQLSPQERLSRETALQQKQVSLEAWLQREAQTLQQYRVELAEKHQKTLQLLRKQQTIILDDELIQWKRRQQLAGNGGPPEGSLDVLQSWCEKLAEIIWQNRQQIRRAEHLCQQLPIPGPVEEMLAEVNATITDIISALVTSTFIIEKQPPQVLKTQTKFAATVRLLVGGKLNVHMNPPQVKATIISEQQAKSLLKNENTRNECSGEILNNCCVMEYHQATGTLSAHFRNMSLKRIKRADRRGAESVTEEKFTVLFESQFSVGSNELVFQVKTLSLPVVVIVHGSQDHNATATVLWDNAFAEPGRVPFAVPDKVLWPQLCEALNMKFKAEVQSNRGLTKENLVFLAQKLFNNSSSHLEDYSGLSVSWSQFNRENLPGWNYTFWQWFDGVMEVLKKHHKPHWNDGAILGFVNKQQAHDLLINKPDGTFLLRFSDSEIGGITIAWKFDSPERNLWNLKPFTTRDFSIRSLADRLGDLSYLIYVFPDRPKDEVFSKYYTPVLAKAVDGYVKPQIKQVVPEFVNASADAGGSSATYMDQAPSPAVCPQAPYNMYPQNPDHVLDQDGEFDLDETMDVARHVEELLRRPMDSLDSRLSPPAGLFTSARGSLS
In short: (§1)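 MDA-MB-468 cells pretreated 1.5 h with prodrug (5 μM), then EGF 100 ng/mL for 30 min; lysates split onto three PVDF blots probed for phospho/total Stat3, pSer473/total Akt, and phospho/total Stat5.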

[3] = test system: MDA-MB-468; assay: Decrease of Bcl-xl gene expression in human MDA-MB-468 cells at 5 uM; assay type: functional, cell-based
[4] = Cytotoxicity against human SKOV3ip cells after 72 hrs by SRB assay; assay type: functional, cell-based; conditions: SKOV3-ip
In short: (§2)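 Cancer cell lines (MCF-7, SKOV3-ip, HCC-827) dosed daily with prodrug for three days; viability by SRB assay.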

[5] = Cytotoxicity against human HCC827 cells after 72 hrs by SRB assay; assay type: functional, cell-based; conditions: HCC827, 72 h; in short: as §2
[6] = biological target: T2, Signal transducer and activator of transcription 3 (Homo sapiens, UniProt P40763); assay: Inhibition of SH2 domain of Stat3 constitutive phosphorylation at Tyr705 in human MDA-MB-468 cells at 5 uM after 30 mins by Western blotting; assay type: cell-based
In short: (§3)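 MDA-MB-468 cells given a single 5 μM prodrug dose and harvested at set times; pTyr705 and total Stat3 by Western blot of 12 μg lysate protein on 8% SDS-PAGE.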

[7] = biological target: T2, Signal transducer and activator of transcription 3; assay: Inhibition of SH2 domain of Stat3 constitutive phosphorylation at Tyr705 in human MDA-MB-468 cells at 5 uM after 2 hrs by fluorescence immunohistochemical analysis; assay type: cell-based
In short: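 MDA-MB-468 cells on slides treated with 5 μM prodrug or DMSO for 2 h, fixed in 4% paraformaldehyde, permeabilized with 0.5% Triton X-100, blocked in 3% BSA, stained with anti-pTyr705 Stat3 and Alexa Fluor 594 secondary; confocal imaging at fixed microscope settings.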

[8] = biological target: T2, Signal transducer and activator of transcription 3; assay: Inhibition of constitutive SH2 domain of Stat3 phosphorylation at Tyr705 in human SKOV3-ip cells at 1 uM measured after 2 hrs by Western blotting
[9] = test system: MCF7; assay: Cytotoxicity against human MCF7 cells after 72 hrs by SRB assay; assay type: functional, cell-based; conditions: MCF7, 72 h; in short: as §2
[10] = biological target: MAP kinase p38 (Homo sapiens) (UniProt O15264+Q15759+Q16539+P53778); assay: Inhibition of p38 MAPK phosphorylation in human HCC-827 cells at 5 uM after up to 24 hrs by Western blotting; assay type: cell-based
[11] = Cytotoxicity against human NCI-H528 cells assessed as cell growth inhibition at 5 to 10 uM after 72 hrs by MTT assay; assay type: functional
In short: (§4)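 Cell lines with constitutive Stat3 phosphorylation (melanoma, NSCLC) exposed to prodrug at 5–10 μM. Percent growth inhibition recorded.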

[12] = test system: MeWo; assay: Cytotoxicity against human MeWo cells assessed as cell growth inhibition at 5 to 10 uM after 72 hrs by MTT assay; assay type: functional; in short: as §4
[13] = biological target: Focal adhesion kinase 1 (Homo sapiens) (UniProt Q05397); assay: Inhibition of constitutive FAK phosphorylation at Tyr861 in human MDA-MB-468 cells at 5 uM measured after 2 hrs by Western blotting
[14] = biological target: T2, Signal transducer and activator of transcription 3; assay: Inhibition of SH2 domain of Stat3 constitutive phosphorylation at Tyr705 in human MDA-MB-468 cells at 5 uM after 16 hrs by Western blotting; assay type: cell-based; in short: as §3
[15] = biological target: RAC-alpha serine/threonine-protein kinase (Homo sapiens) (UniProt P31749); assay: Inhibition of EGF-induced Akt phosphorylation at Ser473 in human MDA-MB-468 cells at 5 uM treated 1.5 hrs before EGF challenge measured after 30 mins by Western blotting; assay type: cell-based; in short: as §1
[16] = biological target: T2, Signal transducer and activator of transcription 3; assay: Inhibition of SH2 domain of Stat3 constitutive phosphorylation at Tyr705 in human MDA-MB-468 cells at 0.5 uM after 2 hrs by Western blotting; assay type: cell-based
In short: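 MDA-MB-468 cells (4×10^5/well, DMEM 10% FCS, overnight) given prodrug from freshly made 10 mM DMSO stock for 2 h. Lysates in Hepes pH 7.4 Triton buffer with phosphatase/protease inhibitors; 12 μg protein on 8% SDS-PAGE, PVDF, probed for pStat3 Y705 by ECL, then stripped and reprobed for total Stat3.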

[17] = biological target: T2, Signal transducer and activator of transcription 3; assay: Inhibition of SH2 domain of Stat3 phosphorylation at Tyr705 in human HCC-827 cells at 5 uM after 4 hrs by Western blotting; assay type: cell-based
In short: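 HCC-827 NSCLC cells treated with 5 μM prodrug and sampled over a time course from 10 min to 24 h; pStat3 by Western blot.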

[18] = biological target: Baculoviral IAP repeat-containing protein 5 (Homo sapiens) (UniProt O15392); assay: Inhibition of survivin in human HCC-827 cells at 5 uM after up to 48 hrs by Western blotting; assay type: cell-based
Chain of Baculoviral IAP repeat-containing protein 5 (Homo sapiens) (O15392 whole entry): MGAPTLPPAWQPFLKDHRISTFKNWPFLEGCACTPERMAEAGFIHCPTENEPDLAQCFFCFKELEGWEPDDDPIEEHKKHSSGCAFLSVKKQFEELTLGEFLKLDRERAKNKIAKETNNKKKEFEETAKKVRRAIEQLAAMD

T2 sequence (P40763 whole entry, the tested form may be a part): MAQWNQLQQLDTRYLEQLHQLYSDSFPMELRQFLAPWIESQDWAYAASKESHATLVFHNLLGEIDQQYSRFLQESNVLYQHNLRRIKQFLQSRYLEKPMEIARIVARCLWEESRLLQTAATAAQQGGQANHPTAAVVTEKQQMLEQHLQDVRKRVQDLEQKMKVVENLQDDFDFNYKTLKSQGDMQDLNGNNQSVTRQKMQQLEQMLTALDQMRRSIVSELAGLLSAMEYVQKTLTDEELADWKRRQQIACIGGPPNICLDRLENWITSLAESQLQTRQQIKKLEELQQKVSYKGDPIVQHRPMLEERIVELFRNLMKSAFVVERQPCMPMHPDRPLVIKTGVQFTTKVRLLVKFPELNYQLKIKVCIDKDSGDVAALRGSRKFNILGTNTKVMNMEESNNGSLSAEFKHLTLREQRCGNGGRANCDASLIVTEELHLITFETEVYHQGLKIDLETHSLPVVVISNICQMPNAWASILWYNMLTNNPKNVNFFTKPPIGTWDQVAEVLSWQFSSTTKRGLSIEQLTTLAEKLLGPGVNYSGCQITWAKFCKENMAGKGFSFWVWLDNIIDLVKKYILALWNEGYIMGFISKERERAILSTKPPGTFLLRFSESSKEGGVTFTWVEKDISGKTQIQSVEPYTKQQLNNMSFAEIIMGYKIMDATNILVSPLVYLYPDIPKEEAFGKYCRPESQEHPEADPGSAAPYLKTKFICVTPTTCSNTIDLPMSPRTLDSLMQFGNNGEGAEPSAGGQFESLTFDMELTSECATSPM
Chain of RAC-alpha serine/threonine-protein kinase (Homo sapiens) (P31749 whole entry, the tested form may be a part): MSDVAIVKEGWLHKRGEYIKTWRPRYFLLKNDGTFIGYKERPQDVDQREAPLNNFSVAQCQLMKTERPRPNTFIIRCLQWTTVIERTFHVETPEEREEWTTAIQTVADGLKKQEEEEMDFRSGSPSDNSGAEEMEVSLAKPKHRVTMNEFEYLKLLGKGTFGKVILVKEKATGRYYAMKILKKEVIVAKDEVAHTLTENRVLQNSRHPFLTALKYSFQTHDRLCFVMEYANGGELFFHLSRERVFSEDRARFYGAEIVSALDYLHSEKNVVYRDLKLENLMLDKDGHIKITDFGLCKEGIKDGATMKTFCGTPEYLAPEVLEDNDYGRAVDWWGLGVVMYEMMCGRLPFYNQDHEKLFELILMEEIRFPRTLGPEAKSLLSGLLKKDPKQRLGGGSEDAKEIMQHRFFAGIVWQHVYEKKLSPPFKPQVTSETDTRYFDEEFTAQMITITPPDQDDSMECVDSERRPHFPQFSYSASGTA
Chain of Focal adhesion kinase 1 (Homo sapiens) (Q05397 2-1052 limits assumed): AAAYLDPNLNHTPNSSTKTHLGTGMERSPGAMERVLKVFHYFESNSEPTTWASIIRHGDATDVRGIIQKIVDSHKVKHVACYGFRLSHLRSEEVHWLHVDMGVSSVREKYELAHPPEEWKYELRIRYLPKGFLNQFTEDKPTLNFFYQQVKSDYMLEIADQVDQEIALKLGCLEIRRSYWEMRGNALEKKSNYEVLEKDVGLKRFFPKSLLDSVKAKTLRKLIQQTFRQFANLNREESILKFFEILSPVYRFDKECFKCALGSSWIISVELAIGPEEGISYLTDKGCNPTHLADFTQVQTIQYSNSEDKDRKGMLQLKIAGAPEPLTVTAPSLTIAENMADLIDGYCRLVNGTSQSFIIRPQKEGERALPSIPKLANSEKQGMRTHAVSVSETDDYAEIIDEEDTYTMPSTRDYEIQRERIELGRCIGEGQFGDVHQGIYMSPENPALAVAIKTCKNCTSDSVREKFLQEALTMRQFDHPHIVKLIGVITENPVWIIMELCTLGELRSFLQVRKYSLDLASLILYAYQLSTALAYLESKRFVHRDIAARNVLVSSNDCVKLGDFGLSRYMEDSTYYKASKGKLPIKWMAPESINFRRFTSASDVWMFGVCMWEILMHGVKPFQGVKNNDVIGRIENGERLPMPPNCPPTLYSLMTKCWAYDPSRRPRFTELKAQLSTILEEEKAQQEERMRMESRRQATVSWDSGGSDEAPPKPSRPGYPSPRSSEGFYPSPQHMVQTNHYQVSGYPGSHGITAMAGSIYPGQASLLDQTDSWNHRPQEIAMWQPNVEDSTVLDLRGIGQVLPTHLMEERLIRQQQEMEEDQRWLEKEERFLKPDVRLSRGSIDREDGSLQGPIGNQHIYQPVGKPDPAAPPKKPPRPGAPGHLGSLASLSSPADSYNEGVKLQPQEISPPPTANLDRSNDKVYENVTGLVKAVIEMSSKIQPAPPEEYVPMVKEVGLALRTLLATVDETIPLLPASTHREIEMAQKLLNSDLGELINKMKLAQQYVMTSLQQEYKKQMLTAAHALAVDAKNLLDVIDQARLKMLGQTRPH

In the case of `C/C(=C\C(=O)N[C@H]1CCc2cccc3c2N(C1=O)[C@H](C(=O)N[C@H](C)CCC(N)=O)C3)c1ccc(C(F)(F)P(=O)(OCOC(=O)C(C)(C)C)OCOC(=O)C(C)(C)C)cc1`, the inhibition [1] is reported as “inactive”, the inhibition [2] is reported as “inactive” and the Activity [3] is reported as “inactive”. The IC50 [4] was over 30 µM, the IC50 [5] was over 30 µM and the inhibition [6] was “Active”. For the same molecule, the inhibition [7] was “Active”, the inhibition [8] was “Active” and the IC50 [9] was over 30 µM. For the same molecule, the inhibition [10] was “inactive”, the “growth inhibition (GI)” value [11] was under 20% and the “growth inhibition (GI)” value [12] was under 20%. The inhibition [13] was “inactive”, the inhibition [14] was “inactive” and the inhibition [15] was “inactive”. For the same molecule, the inhibition [16] was “Active”, the inhibition [17] was “Active” and the inhibition [18] was “Active”.
